Screening data: PubChem BioAssay, Broad Institute
Compounds with a hit are over-represented: about 1.3% of the library has one in this group of screens.
SIRT5 block: inhibitors of human sirtuin-5 desuccinylase. Purified SirT5, succinyl-peptide AMC, trypsin-coupled fluorescence. inhibition, % at 15 µM. Q9NXA8. AID 652115. 330,000 compounds, 1.1% hits; in the data active = inhibition above about 15%
FN deposit inh: fibronectin deposition inhibition. AID 743247. 350,000 compounds, 0.086% hits. inhibition, % at 12.6 µM. AH1F fibroblasts, Alexa488-fibronectin deposition fluorescence, overnight;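 active = mean inhibition across replicates of 30% or more, regardless of how many single replicates reach that level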;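 note: positive control wells lacked labelled fibronectin entirely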
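test system = AH1F fibroblasts assembling fluorescent fibronectin matrix | quantity = 10000 AH1F cells per well | buffer or medium = DMEM plus 2% serum, read in PBS | doses = single dose, pinned | incubation = 1 h cell attachment, overnight exposure to compound and label | detection = fluorescence at 485 nm excitation, 525 nm emission | read-out basis = inhibition from reduced deposited-fibronectin fluorescence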
PDI turbidity: PDI (human) enzyme inhibition; P07237; PDI insulin aggregation turbidity, A650, 90 min; inhibition, % at 10 µM; 350,000 compounds, 0.052% hits; AID 588391;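 active = mean inhibition across replicates of 30% or more, whatever share of single replicates reach that level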
Target sequence (P07237 whole entry, looked up): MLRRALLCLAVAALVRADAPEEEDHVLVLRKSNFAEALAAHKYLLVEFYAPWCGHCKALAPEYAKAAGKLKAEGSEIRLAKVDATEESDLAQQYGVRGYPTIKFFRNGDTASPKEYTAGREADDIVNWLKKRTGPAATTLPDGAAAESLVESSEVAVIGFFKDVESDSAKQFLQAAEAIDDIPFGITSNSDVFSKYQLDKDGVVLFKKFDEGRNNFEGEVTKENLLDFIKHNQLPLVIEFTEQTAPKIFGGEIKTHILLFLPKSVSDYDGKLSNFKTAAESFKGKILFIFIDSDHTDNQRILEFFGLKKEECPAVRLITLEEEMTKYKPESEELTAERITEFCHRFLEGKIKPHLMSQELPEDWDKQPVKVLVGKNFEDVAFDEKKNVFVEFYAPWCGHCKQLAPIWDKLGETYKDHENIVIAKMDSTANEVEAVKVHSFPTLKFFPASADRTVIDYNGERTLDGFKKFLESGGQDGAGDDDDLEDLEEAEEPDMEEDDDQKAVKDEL
ERp5 inh: ERp5 (human) disulfide isomerase inhibition | ERp5 insulin aggregation, absorbance 650 nm, 90 min | inhibition, % at 9.99 µM | 350,000 compounds, 0.05% hits | AID 651711;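 active = mean replicate inhibition above about 25%, with every replicate also reaching it, limit read from the data, passing the limit was not always enough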
MLL AF4-AF9 inh: inhibitors of human MLL-AF4/AF9 interaction; 350,000 compounds, 0.47% hits; AID 651704; AlphaScreen, biotin-AF4 peptide binding to FLAG-AF9; inhibition, % at 10 µM;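 active = every replicate reaching a set inhibition limit, whatever the replicate mean, cut at about 25% in these data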;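 note: 0% = plate neutral control median and 100% = total signal loss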
The depositor's hits bear a star; nt = no result shown; ! = not confirmed by another sample.

SMILES	SIRT5 block	FN deposit inh	PDI turbidity	ERp5 inh	MLL AF4-AF9 inh
COc1ccc(S(=O)(=O)N(C)C[C@H]2OCCCC[C@H](C)Oc3ccc(NS(=O)(=O)c4ccc(F)cc4)cc3C(=O)N([C@H](C)CO)C[C@@H]2C)cc1	17.5*	1.5	nt	-1.2	0.0
CC(=O)OC[C@H]1O[C@@H](Oc2cc(O)cc3oc(-c4ccc(O)cc4)cc(=O)c23)[C@H](O[C@@H]2O[C@@H](C)[C@H](O)[C@@H](O)[C@H]2O)[C@@H](O)[C@@H]1O	nt	2.6	39.2*	1.6	-1.5
COc1cccc(C(=O)Nc2ccc(C(F)(F)F)n(C)c2=O)c1	20.3*	nt	-0.7	0.8	0.6
Cc1cccnc1CN1CCN(C(=O)c2cc(COc3ccc4ncccc4c3)on2)CC1	-8.0	-1.0	15.4	-2.2	-3.0
COc1ccc(Cc2nc3ccc(C(=O)N4CCOCC4)cc3o2)cc1	-4.4	nt	-3.0	-9.8	-1.6
Nc1ccccc1SC(CC(=O)c1ccccc1)c1cccc([N+](=O)[O-])c1 (stereo unspecified)	-0.5	nt	56.4*	5.0	2.7
CNC(=O)C[C@@H]1CC[C@H]2[C@@H](COc3ccc(NC(=O)Nc4ccccc4F)cc3C(=O)N2C)O1	-7.8	-6.4	nt	2.5	-0.1
CC(C)NC(=O)NNC(=O)c1nn(-c2ccc(F)cc2)ccc1=O	22.2*	0.0	-3.4	2.3	-3.1
Cc1cc(=O)n(CCO)c(O)c1C#N	nt	6.1	1.7	nt	nt
O=C(C[C@@H]1CC[C@H]2[C@@H](COC[C@H](O)CN2CCC(F)(F)F)O1)N1CCC(Cc2ccccc2)CC1	17.0*	2.1	nt	3.4	-0.8
C[C@H]1CN([C@@H](C)CO)C(=O)c2cccc(N(C)C)c2O[C@@H]1CN(C)C(=O)NC1CCCCC1	-6.0	-0.9	nt	-6.5	-1.9
O=C(N[C@@H]1CC[C@@H](CCn2cc(-c3ccc(F)cc3)nn2)O[C@@H]1CO)c1cnccn1	15.1*	nt	nt	0.8	-0.3
Oc1ccc(/C=N/N(Cc2ccccc2)c2ccccc2)c(O)c1O	-2.0	-5.3	-1.4	1.9	27.0*
O=C(Nc1ccccc1)N[C@H]1CC[C@H](CCNS(=O)(=O)c2ccccc2F)O[C@H]1CO	-0.5	nt	nt	-7.2	1.8
CC(C)CN(C[C@H]1N[C@H](CO)[C@@H]1c1ccccc1)C(=O)C1CCCC1	7.5	-0.7	nt	2.2	-3.3
O=S(=O)(c1ccccc1)N1N=C(c2ccc(O)cc2)CC1c1ccco1 (stereo unspecified)	1.9	-4.8	38.2*	11.3	-1.7
O=S(=O)(N[C@@H]1CC[C@H](CCn2cc(-c3cccnc3)nn2)O[C@H]1CO)c1ccccc1	8.5	nt	nt	-5.4	0.0
COc1ccc(S(=O)(=O)N(C)C[C@H]2OCCCC[C@@H](C)Oc3ccc(NC(=O)Nc4ccc(C(F)(F)F)cc4)cc3C(=O)N([C@@H](C)CO)C[C@H]2C)cc1	8.4	-7.7	nt	6.8	-8.7
CCn1cc(C(=O)N2CCOCC2)c(=O)c2cc(S(=O)(=O)N(C)C)ccc21	5.3	-12.1	nt	-0.4	-3.0
S=c1[nH]nc(-c2ccccc2Cl)n1/N=C/C=C/c1ccco1	-1.7	3.6	-3.1	1.3	47.3*
O=C(CC[C@H]1O[C@@H](n2ccc(=O)[nH]c2=O)[C@H](O)[C@@H]1O)NCC1CCCO1 (stereo partly specified)	-14.8	-2.4	nt	1.6	-0.6
O=C(Cn1nc(-c2ccc(F)cc2)ccc1=O)Nc1ccc2c(c1)OCCO2	-2.7	-2.8	-1.7	-0.3	-2.7
C[C@H](CO)N1C[C@H](C)[C@H](CN(C)S(=O)(=O)c2ccc(Cl)cc2)OCc2ccccc2-c2c(n(C)c3ccccc23)C1=O	21.7*!	-0.2	-3.6	2.2	2.9
Cc1cccc(S(=O)(=O)N2CC[C@@H]3[C@H](CO)Nc4ccc(C#Cc5ccccc5F)cc4[C@@H]32)c1	0.4	2.2	nt	2.2	-0.2
O=C1CCCC/C1=C\Nc1ccc(C(=O)O)c(O)c1	23.1*	-7.3	16.5	1.9	-0.1
SMILES	SIRT5 block	FN deposit inh	PDI turbidity	ERp5 inh	MLL AF4-AF9 inh
CCN1CCN(CCNC(=O)c2ccc3nc(-c4cccc(C)c4)c(-c4cccc(C)c4)nc3c2)CC1	-10.5	-5.0	-12.2	5.6	27.8*
Cc1cc(C(=O)Nc2cccc3c2O[C@H](CN(C)CC2CCCCC2)[C@@H](C)CN([C@@H](C)CO)C3=O)n(C)n1	3.0	nt	nt	-2.8	-17.7
COc1ccc(C)cc1N1CC(C(=O)Nc2ccccc2N2CCCCC2)CC1=O (stereo unspecified)	-1.1	-0.4	4.8	14.1	1.8
Cc1cc(=O)c2ccccc2[nH]1	nt	-4.2	0.5	nt	nt
Cc1ccc(C2Nc3ccccc3NC3=C2C(=O)CC(C)(C)C3)c(O)c1 (stereo unspecified)	3.7	-0.2	0.6	-4.7	-1.0
CN(CC(=O)Nc1ccc(F)cc1)C(=O)Cn1cnc2ccc([N+](=O)[O-])cc2c1=O	23.9*	6.9	-4.7	6.2	1.8
COc1ccc(NC(=O)N2CCCc3ccccc32)c(OC)c1	0.1	9.3	-1.3	-2.0	2.6
CCOC(=O)N1CCC(N2Cc3cccc(C(=O)Nc4cc(F)ccc4F)c3C2=O)CC1	-3.0	-4.4	nt	7.8	0.2
Cc1cc(/C=N/Nc2ccc([N+](=O)[O-])cn2)c(C)n1-c1ccc(C(=O)O)cc1	31.8*	5.4	13.9	6.0	20.1
C[C@H]1c2cccc(O)c2C(O)=C2C(=O)[C@]3(O)C(O)=C(C(N)=O)C(=O)[C@@H](N(C)C)C3[C@@H](O)C21 (stereo partly specified)	1.7	-11.9	-1.7	2.5	6.7
Cc1sc(NC(=O)CSc2n[nH]c(N)n2)c(C#N)c1C	15.6*	nt	7.1	1.5	2.0
Cc1ccc(S(=O)(=O)Oc2ccccc2N2C(=O)C3CC=CCC3C2=O)cc1 (stereo unspecified)	nt	-5.9	-3.2	nt	nt
C[C@@H]1CN([C@H](C)CO)C(=O)c2cccc(NC(=O)NC3CCCCC3)c2O[C@@H]1CN(C)Cc1ccc(Oc2ccccc2)cc1	19.7*	3.7	nt	19.5	3.1
CN1CCN(CC(=O)Nc2nc3ccccc3s2)CC1	21.4*	-4.2	-4.9	2.6	-0.7
CS(=O)(=O)N(CC(=O)NC1CC1)c1cccc(F)c1	nt	nt	8.5	nt	nt
CCCNC(=O)N[C@@H]1CC[C@H](CCn2cc(C3CCCCC3)nn2)O[C@@H]1CO	17.5*	-7.6	nt	-8.2	-11.3
O=C(c1ccncc1)N1CC(=O)N2[C@@H](CO)[C@H](c3ccc(-c4cccnc4)cc3)[C@@H]2C1	-10.0	nt	nt	-4.6	-4.6
C[C@H](CO)N1C[C@H](C)[C@H](CN(C)Cc2ccncc2)Oc2ccc(NC(=O)CCN3CCOCC3)cc2CC1=O	-5.2	nt	nt	1.6	0.2
O=C1c2cccc3cccc(c23)C(=O)N1CC1CCN(CC(O)COc2ccc3ccccc3c2)CC1 (stereo unspecified)	-2.5	2.1	-0.6	3.9	0.3
COc1ccc(OC)c2c1C(=O)C(Cl)=C(Cl)C2=O	2.1	60.5*	9.5	1.7	-8.0
COc1cc(OC)c2c(-c3ccccc3)cc(=O)oc2c1C(CCN1CCCC(C)C1)c1ccc2c(c1)OCO2 (stereo unspecified)	nt	9.8	-4.7	-4.8	31.9*
O=C(c1ccccc1F)N1CC[C@@H]2[C@@H](CO)Nc3ccc(-c4cccc(F)c4)cc3[C@@H]21	1.0	-2.7	nt	1.9	-1.6
CCC(=O)N1CC2(C1)CN(Cc1nccs1)[C@H](CO)c1c2c2ccc(OC)cc2n1C	1.0	nt	nt	-4.9	-3.2
